Sampled rows, rich in hits. Any-hit rate of the full collection: about 2.6%.
Rad51 HR inh: human RAD51 strand exchange inhibitors, primary screen, biochemical, fluorescence | actives 0.085% (n = 200,000) | inhibition, % at 10 µM | DNA repair protein RAD51 homolog 1 (Homo sapiens), Q06609 | AID 1385, 2008 | hRad51 DNA strand exchange, fluorescence dequenching;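 active means inhibition above 40% at the single screening dose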;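 further: 0% = DMSO control wells and 100% = blanks with heterologous ssDNA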
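System: human Rad51 nucleoprotein filaments preassembled on unlabelled ssDNA. Reagent: labelled 47-mer dsDNA for strand exchange. Schedule: 30-min compound preincubation and 15-min exchange, both room temperature. Measured by: FRET fluorescence dequenching, excitation 485 nm, emission 520 nm. Read-out: Fluorescence-based percent inhibition, control- and blank-normalised. Benchmarks: plate controls and plate blanks.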
MDM2 E3 inh: MDM2-luciferase reporter signal enhancers, primary screen, MDM2 E3 ligase inhibitor project, cell-based, luminescence, 1536-well; E3 ubiquitin-protein ligase Mdm2 (Homo sapiens), Q00987; cell-based MDM2 ubiquitination luciferase reporter, 2 h; 0 = plate control, 100 = twice control, blank-subtracted; signal enhancement, % at 5 µM; actives 0.11% (n = 210,000);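 active means signal enhancement of 30% or more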;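 further: luminescence tracks abundance of the self-degrading MDM2-luciferase fusion protein; higher signal means inhibition of MDM2 E3 ligase activity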
Target sequence (Q00987 whole entry, looked up, the tested form may be a part): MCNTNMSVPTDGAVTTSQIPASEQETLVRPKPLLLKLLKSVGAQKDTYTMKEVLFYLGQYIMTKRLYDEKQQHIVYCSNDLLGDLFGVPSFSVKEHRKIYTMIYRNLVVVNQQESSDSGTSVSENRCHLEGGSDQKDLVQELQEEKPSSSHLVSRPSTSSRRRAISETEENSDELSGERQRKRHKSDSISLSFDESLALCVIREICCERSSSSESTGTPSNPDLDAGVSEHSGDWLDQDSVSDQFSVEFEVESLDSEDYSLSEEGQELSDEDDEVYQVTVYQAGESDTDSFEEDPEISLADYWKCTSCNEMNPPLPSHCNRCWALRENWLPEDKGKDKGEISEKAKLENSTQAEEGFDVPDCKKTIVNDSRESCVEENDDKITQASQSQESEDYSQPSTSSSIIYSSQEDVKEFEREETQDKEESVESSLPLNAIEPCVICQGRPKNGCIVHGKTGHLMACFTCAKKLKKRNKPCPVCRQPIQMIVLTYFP
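Test system: mammalian cells stably expressing self-ubiquitinating, self-degrading MDM2 E3–luciferase fusion; Amount: 2000 cells in each well; Medium: DMEM; Schedule: 4 h settle plus 2 h compound, 37 °C; Technique: SteadyLite luciferase luminescence after 15 min room-temperature reagent incubation; Benchmarks: plate control and blank wells.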
HSF1 activator: HSF-1 activators, primary screen, NIH3T3-HGL cells, MG132 stress, luminescence, single point. actives 1.7% (n = 300,000). NIH3T3-HGL HSF-1 luciferase reporter, 8 h; 100% = twice DMSO control signal. AID 504408, 2011. activation, % at 9 µM;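 active means mean replicate activation of at least 50% with a set share of replicates each reaching 50%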;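 further: 0% = median of the neutral control wells and 100% = twice that signal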
Hsp70 activator: Hsp70 transcriptional activators, primary screen, cell-based, HeLa, Hsp70 promoter luciferase, luminescence, 10 µM; activation, % at 10 µM; HeLa Hsp70 promoter luciferase reporter; scaled: vehicle 0, proteasome-inhibitor control 100%; actives 0.04% (n = 200,000);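 active means activation above the mean across all tested compounds plus 3 SD, cutoff set per campaign, cut at about 5.5% in these data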;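 further: 100% = MG132 at 30 µM as the positive control and 0% = DMSO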
HSV augment: enhancers of HSV replication in host cells, fold increase, host cell viability | HSV replication augmentation in cells | maximum fold increase | actives 0.005% (n = 220,000) | AID 1956, 2009; in the data active means maximum fold increase above about 1.5; tested in PC3 cells
HSF1 inhib: HSF1 inhibitors in luciferase reporter cells, primary screen, cell-based, NIH3T3, luminescence. NIH3T3-HGL HSE-luciferase, MG132-induced, luminescence 8 h; hits give low values. activity change, negative = inhibition, % at 7.5 µM (by protocol). actives 0.77% (n = 300,000). AID 2098, 2009;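 active means more than half of replicate wells show activity change below -50%, luminescence cut by over half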;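 further: luciferase reports HSF-1 transcriptional activity via heat shock element; 0% = median of DMSO wells and -100% = zero luminescence signal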
Numbers without * were called inactive; i = inactive; ? = inconclusive; / = not tested or not shown.

SMILES | Rad51 HR inh | MDM2 E3 inh | HSF1 activator | Hsp70 activator | HSV augment | HSF1 inhib
CN(C(=O)C1CCC(CNS(=O)(=O)c2cccc3cccnc23)CC1)C1CCCCC1 (stereo not drawn) | / | / | 6 | / | / | 0
O=C(O)c1ccc(-c2nc3ccccc3s2)o1 | -5 | / | 15 | / | i | 8
COc1ccc(Cl)cc1C(=O)NCCCSc1ccccc1 | / | / | 5 | / | / | -5
COc1ccc(CCC(=O)Nc2ccc(S(=O)(=O)Nc3nccc(C)n3)cc2)cc1 | / | / | -22 | / | / | 5
COc1cc(NC(=O)c2ccccc2Cl)ccc1NC(=O)c1ccco1 | -2 | -32 | 71* | 1 | i | 55
CCOC(=O)c1c(C)[nH]c(C)c1S(=O)(=O)N1CCN(c2ccc(F)cc2)CC1 | / | / | 63* | / | / | 28
Cc1cnc(C(=O)OCC(=O)c2cc(C)n(C)c2C)cn1 | 7 | 6 | 30 | 0 | i | 4
COc1cc(/C=N/Nc2snc(SC)c2C#N)ccc1O | 3 | -9 | 75* | 0 | i | 46
CC(=O)N1CCN(C(=O)c2ccc3oc(CCCc4ccccc4)nc3c2)CC1 | / | / | -4 | / | / | -2
Cc1cccnc1Nc1nc(-c2ccccc2)cs1 | / | / | ? | / | / | 38
c1ccc(OCCSc2nnnn2-c2ccccc2)cc1 | 8 | -13 | 69* | 0 | i | 46
Cc1ccc(O)c(-c2cc(-c3ccccc3[N+](=O)[O-])[nH]n2)c1 | / | -4 | 59* | 0 | i | 42
Cc1ccc2nc3sc(C(=O)N4CCOCC4)c(N)c3cc2c1 | 1 | -35 | -28 | 0 | i | -28
CCn1c(SCC(=O)Nc2ccc(N(C)C)cc2)nnc1-c1cccc(C)c1 | / | -2 | -80 | 0 | i | -76*
S=c1[nH]nc(-c2cnccn2)n1-c1ccccc1 | -3 | -19 | -75 | 0 | i | -67*
Cc1c(C(=O)N(Cc2ccncc2)CC2CCCO2)oc2c(F)cccc12 (stereo not drawn) | / | / | 53* | / | / | 10
O=C(CC(Nc1ccc(F)cc1)C(=O)OCC(=O)c1cccs1)c1ccccc1 (stereo not drawn) | -1 | -16 | 89* | 0 | i | 55
O=C1c2ccccc2C(=O)N1CCCCSc1nnnn1-c1ccccc1 | 7 | -14 | 53* | 0 | i | 19
COc1cc(/C=C2/CC/C(=C/c3ccc(O)c(OC)c3)C2=O)ccc1O | / | -1 | 6 | / | / | 9
O=C(Nc1ccc(F)cc1)c1ccccc1S(=O)(=O)c1ccccc1[N+](=O)[O-] | 11 | 49* | 2 | -1 | i | 0
Cc1ccc2cc(NC(=O)c3cccc(F)c3)ccc2n1 | -2 | -30 | 36 | / | i | 43
Cc1cccc(NC(=O)/C(C#N)=C/c2ccccc2Cl)n1 | / | / | -13 | / | / | 1
O=C(Oc1ccc(Oc2ccccc2)cc1)N1CCC(O)CC1 | / | / | 7 | / | / | 6
COc1cccc(N2CCN(c3ccc4nnc(CCC(=O)Nc5ccc(C)cn5)n4n3)CC2)c1 | / | / | -9 | / | / | -5
COc1ccc(/C=C2\CCC/C(=C\c3ccc(OC)c(OC)c3OC)C2=O)c(OC)c1OC | / | / | 53* | / | / | 38
SMILES | Rad51 HR inh | MDM2 E3 inh | HSF1 activator | Hsp70 activator | HSV augment | HSF1 inhib
CCCc1nc(SCC(=O)Nc2cc(C)on2)c2ccccc2n1 | -4 | -14 | 106* | 0 | i | 54
C=CCn1c(=O)c(C(=O)Nc2ccccc2C)c(O)c2ccccc21 | / | / | 75* | / | / | 32
CC(C)(C)c1ccc(/C=C2\Oc3cc(OC(=O)N4CCOCC4)ccc3C2=O)cc1 | 4 | -17 | 6 | 0 | i | 1
O=C(COc1ccccc1Cl)NC1CC1 | / | / | 6 | / | / | 4
CC(=O)N1CCN(C2c3cccc4cccc(c34)C2NS(=O)(=O)c2ccccc2)CC1 (stereo not drawn) | -2 | -13 | 22 | 0 | i | 16
CCCOC(=O)c1ccc(Oc2cn[nH]c2-c2ccc(O)cc2O)cc1 | -6 | -12 | 52* | / | i | 13
O=C(CCc1nnc(CCCc2ccccc2)o1)N1CCCCCC1 | 28 | -5 | -1 | 0 | i | -3
CCN(CC)S(=O)(=O)c1cc([N+](=O)[O-])ccc1NNC(=O)Nc1ccccc1OC | 7 | -17 | 71* | 0 | i | 20
O=c1c(Cl)c(NCCCO)cnn1-c1nc2ccccc2[nH]1 | -4 | -8 | 63* | 1 | i | 54
O=C(/C=C/c1ccc(Cl)cc1Cl)N1CCc2ccccc21 | 0 | -26 | 55* | 1 | i | 22
CCC(=O)Nc1ccccc1C(=O)OCC(=O)c1ccccc1 | 5 | 0 | 79* | 0 | i | 35
Cc1ccc(NC(=O)C2CCCN2S(=O)(=O)c2ccc3c(c2)n(C)c(=O)c(=O)n3C)cc1C (stereo not drawn) | / | / | -65 | 0 | / | -53*
Cc1ccc(NC(=O)COC(=O)/C=C/c2ccc(Br)o2)cc1S(=O)(=O)N(C)C | -2 | -4 | 81* | 0 | i | 56
COc1ccc(C)cc1S(=O)(=O)N1CCC(C(=O)NCCc2ccccc2)CC1 | 9 | 3 | 8 | 0 | i | -4
O=C(CCl)Nc1cn(-c2ccccc2)nc1-c1ccc(F)cc1 | 3 | -4 | -85 | 0 | i | -84*
COc1ccc(C(=O)Nc2c(-c3cccs3)c(=O)c3ccccc3n2C)cc1 | 5 | -5 | 27 | / | i | 5
Oc1c(C(Nc2cccc(C(F)(F)F)c2)c2ccncc2)ccc2cccnc12 (stereo not drawn) | 1 | -11 | -41 | 0 | i | -31
Cc1ccccc1NC1=C/C(=N\S(=O)(=O)c2ccc(C(=O)O)cc2)c2ccccc2C1=O | / | / | -1 | / | / | -9
Cc1cc(C)cc(C(=O)Nc2cccnc2Cl)c1 | / | / | 14 | / | / | 5
COc1cccc(NC(=O)Cn2c3ccc(F)cc3c3nc4n(c(=O)c32)CCCS4)c1 | / | / | -44 | / | / | -28
Cc1cc(=O)oc2cc(OCC#N)ccc12 | 4 | -9 | -66 | 0 | i | -56*
O=C(/C=C/c1ccco1)Nc1ccc(N2CCCC2)cc1 | 0 | -25 | 64* | 0 | i | 33
Cc1ccc(S(=O)(=O)CCN2CCC(O)(c3ccccc3)CC2)cc1 | / | / | 38 | / | / | 3
C=CCn1c(=O)c(C(=O)Nc2ccccc2O)c(O)c2ccccc21 | -5 | -8 | 26 | 0 | i | 14
Nc1ccc2c(c1)OC1(CCCC1)O2 | -14 | -52 | -91 | 0 | i | -89*
